# According to ChEMBL document CHEMBL2062460, “Disubstituted thiourea derivatives and their activity on CNS: synthesis and biological evaluation” (Eur J Med Chem, 2012):
# Activity calls are given as the source filed them. The calls are words filed in the database; no cut-off is given here.
# Columns and labels:
# Staphylococcus aureus [1] = assay: Antibacterial activity against Staphylococcus aureus ATCC 25923 after 18 hrs by twofold serial agar dilution technique; assay type: functional; conditions: ATCC 25923, 18 h
# Procedure, shortened: (§1)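 Twofold serial agar dilution on Mueller–Hinton II agar, following CLSI guidelines. Compounds were dissolved in methanol or DMSO and tested at final agar concentrations of 3.125–400 µg/mL. Final inoculum was 10^4 CFU/mL.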
# Staphylococcus aureus [2] = assay: Antibacterial activity against methicillin-resistant Staphylococcus aureus clinical isolate 309/08 after 18 hrs by twofold serial agar dilution technique; assay type: functional; conditions: clinical isolate 309/08, 18 h
# Procedure, shortened: (§2)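 Clinical isolates came from patients in Warsaw Medical University Hospitals and were classed as methicillin-susceptible or -resistant. MIC was determined by twofold serial agar dilution on Mueller–Hinton II agar (CLSI), 3.125–400 µg/mL in agar, with compounds in methanol or DMSO. Inoculum was 10^4 CFU/mL and plates were read after 18 h at 35 °C.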
# Pseudomonas aeruginosa [3] = assay: Antibacterial activity against Pseudomonas aeruginosa ATCC 27853 at 400 ug/disc after 18 hrs by disc diffusion method; assay type: functional, organism-based
# Procedure, shortened: (§3)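 Disc diffusion per CLSI on Mueller–Hinton II agar; 9 mm paper discs loaded from methanol or DMSO solutions to 400 µg per disc, dried; growth inhibition zone diameter read after 18 h at 35 °C.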
# Staphylococcus aureus [4] = assay: Antibacterial activity against Staphylococcus aureus ATCC 6538 at 400 ug/disc after 18 hrs by disc diffusion method; assay type: functional; conditions: ATCC 6538, 18 h, read-out: DIZ; procedure, shortened: as §3
# Micrococcus luteus [5] = assay: Antibacterial activity against Micrococcus luteus ATCC 10240 after 18 hrs by twofold serial agar dilution technique; assay type: functional; conditions: ATCC 10240, 18 h
# Staphylococcus aureus [6] = assay: Antibacterial activity against methicillin-susceptible Staphylococcus aureus clinical isolate 339/09 after 18 hrs by twofold serial agar dilution technique; assay type: functional; conditions: clinical isolate 339/09, 18 h; procedure, shortened: as §2
# Candida albicans = assay: Antifungal activity against Candida albicans ATCC 10231 at 400 ug/disc after 18 hrs by disc diffusion method; assay type: functional, organism-based
# Procedure, shortened: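 Yeasts tested by disc diffusion (CLSI) on RPMI agar with 2% glucose; 9 mm paper discs bearing 400 µg compound from methanol or DMSO solution; inhibition zone diameter read after 18 h at 35 °C.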
# Staphylococcus aureus [7] = assay: Antibacterial activity against Staphylococcus aureus ATCC 6538 after 18 hrs by twofold serial agar dilution technique; assay type: functional; conditions: ATCC 6538, 18 h; procedure, shortened: as §1
# Micrococcus luteus [8] = assay: Antibacterial activity against Micrococcus luteus ATCC 9341 after 18 hrs by twofold serial agar dilution technique; assay type: functional; conditions: ATCC 9341, 18 h
# Staphylococcus aureus [9] = assay: Antibacterial activity against methicillin-resistant Staphylococcus aureus clinical isolate 356/09 after 18 hrs by twofold serial agar dilution technique; assay type: functional; conditions: clinical isolate 356/09, 18 h; procedure, shortened: as §2
# [10] = tested on: Staphylococcus epidermidis; assay: Antibacterial activity against Staphylococcus epidermidis ATCC 12228 after 18 hrs by twofold serial agar dilution technique; assay type: functional; conditions: ATCC 12228, 18 h; procedure, shortened: as §1
# Bacillus subtilis [11] = assay: Antibacterial activity against Bacillus subtilis ATCC 6633 at 400 ug/disc after 18 hrs by disc diffusion method; assay type: functional; conditions: ATCC 6633, 18 h, read-out: DIZ; procedure, shortened: as §3
# Bacillus subtilis [12] = assay: Antibacterial activity against Bacillus subtilis ATCC 6633 after 18 hrs by twofold serial agar dilution technique; assay type: functional; conditions: ATCC 6633, 18 h
# Staphylococcus aureus [13] = assay: Antibacterial activity against Staphylococcus aureus ATCC 25923 at 400 ug/disc after 18 hrs by disc diffusion method; assay type: functional; conditions: ATCC 25923, 18 h, read-out: DIZ; procedure, shortened: as §3
# Staphylococcus aureus [14] = assay: Antibacterial activity against methicillin-resistant Staphylococcus aureus clinical isolate 307/08 after 18 hrs by twofold serial agar dilution technique; assay type: functional; conditions: clinical isolate 307/08, 18 h; procedure, shortened: as §2
# Staphylococcus aureus [15] = assay: Antibacterial activity against methicillin-resistant Staphylococcus aureus clinical isolate 277/08 after 18 hrs by twofold serial agar dilution technique; assay type: functional; conditions: clinical isolate 277/08, 18 h; procedure, shortened: as §2
# Staphylococcus aureus [16] = assay: Antibacterial activity against methicillin-susceptible Staphylococcus aureus clinical isolate 338/08 after 18 hrs by twofold serial agar dilution technique; assay type: functional; conditions: clinical isolate 338/08, 18 h; procedure, shortened: as §2
# Bacillus cereus = assay: Antibacterial activity against Bacillus cereus ATCC 11778 at 400 ug/disc after 18 hrs by disc diffusion method; assay type: functional; conditions: ATCC 11778, 18 h, read-out: DIZ; procedure, shortened: as §3
# Staphylococcus aureus [17] = assay: Antibacterial activity against methicillin-susceptible Staphylococcus aureus clinical isolate 269/08 after 18 hrs by twofold serial agar dilution technique; assay type: functional; conditions: clinical isolate 269/08, 18 h; procedure, shortened: as §2
# Staphylococcus aureus [18] = assay: Antibacterial activity against methicillin-susceptible Staphylococcus aureus clinical isolate 367/09 after 18 hrs by twofold serial agar dilution technique; assay type: functional; conditions: clinical isolate 367/09, 18 h; procedure, shortened: as §2
# Staphylococcus aureus [19] = assay: Antibacterial activity against methicillin-resistant Staphylococcus aureus clinical isolate 306/08 after 18 hrs by twofold serial agar dilution technique; assay type: functional; conditions: clinical isolate 306/08, 18 h; procedure, shortened: as §2
# Micrococcus luteus [20] = assay: Antibacterial activity against Micrococcus luteus ATCC 9341 at 400 ug/disc after 18 hrs by disc diffusion method; assay type: functional; conditions: ATCC 9341, 18 h, read-out: DIZ; procedure, shortened: as §3
# Staphylococcus aureus [21] = assay: Antibacterial activity against Staphylococcus aureus NCTC 4163 at 400 ug/disc after 18 hrs by disc diffusion method; assay type: functional; conditions: NCTC 4163, 18 h, read-out: DIZ; procedure, shortened: as §3
# Pseudomonas aeruginosa [22] = assay: Antibacterial activity against Pseudomonas aeruginosa ATCC 15442 at 400 ug/disc after 18 hrs by disc diffusion method; assay type: functional, organism-based; procedure, shortened: as §3
# Staphylococcus aureus [23] = assay: Antibacterial activity against methicillin-susceptible Staphylococcus aureus clinical isolate 372/09 after 18 hrs by twofold serial agar dilution technique; assay type: functional; conditions: clinical isolate 372/09, 18 h; procedure, shortened: as §2
# [24] = tested on: Bordetella bronchiseptica; assay: Antibacterial activity against Bordetella bronchiseptica ATCC 4617 at 400 ug/disc after 18 hrs by disc diffusion method; assay type: functional, organism-based; procedure, shortened: as §3
# Proteus vulgaris = assay: Antibacterial activity against Proteus vulgaris NCTC 4635 at 400 ug/disc after 18 hrs by disc diffusion method; assay type: functional, organism-based; procedure, shortened: as §3
# Staphylococcus aureus [25] = assay: Antibacterial activity against methicillin-resistant Staphylococcus aureus clinical isolate 376/09 after 18 hrs by twofold serial agar dilution technique; assay type: functional; conditions: clinical isolate 376/09, 18 h; procedure, shortened: as §2
# Pseudomonas aeruginosa [26] = assay: Antibacterial activity against Pseudomonas aeruginosa NCTC 6749 at 400 ug/disc after 18 hrs by disc diffusion method; assay type: functional, organism-based; procedure, shortened: as §3
# Enterococcus hirae = assay: Antibacterial activity against Enterococcus hirae ATCC 10541 after 18 hrs by twofold serial agar dilution technique; assay type: functional; conditions: ATCC 10541, 18 h
# Staphylococcus aureus [27] = assay: Antibacterial activity against Staphylococcus aureus NCTC 4163 after 18 hrs by twofold serial agar dilution technique; assay type: functional; conditions: NCTC 4163, 18 h; procedure, shortened: as §1
# [28] = tested on: Staphylococcus epidermidis; assay: Antibacterial activity against methicillin-resistant Staphylococcus epidermidis clinical isolate 342/09 after 18 hrs by twofold serial agar dilution technique; assay type: functional; conditions: clinical isolate 342/09, 18 h; procedure, shortened: as §2
# [29] = tested on: Staphylococcus epidermidis; assay: Antibacterial activity against methicillin-resistant Staphylococcus epidermidis clinical isolate 316/08 after 18 hrs by twofold serial agar dilution technique; assay type: functional; conditions: clinical isolate 316/08, 18 h; procedure, shortened: as §2
# [30] = tested on: Staphylococcus epidermidis; assay: Antibacterial activity against methicillin-resistant Staphylococcus epidermidis clinical isolate 311/08 after 18 hrs by twofold serial agar dilution technique; assay type: functional; conditions: clinical isolate 311/08, 18 h; procedure, shortened: as §2
# [31] = tested on: Staphylococcus epidermidis; assay: Antibacterial activity against methicillin-resistant Staphylococcus epidermidis clinical isolate 377/09 after 18 hrs by twofold serial agar dilution technique; assay type: functional; conditions: clinical isolate 377/09, 18 h; procedure, shortened: as §2
# [32] = tested on: Staphylococcus epidermidis; assay: Antibacterial activity against methicillin-resistant Staphylococcus epidermidis clinical isolate 341/09 after 18 hrs by twofold serial agar dilution technique; assay type: functional; conditions: clinical isolate 341/09, 18 h; procedure, shortened: as §2
# [33] = tested on: Staphylococcus epidermidis; assay: Antibacterial activity against methicillin-resistant Staphylococcus epidermidis clinical isolate 340/09 after 18 hrs by twofold serial agar dilution technique; assay type: functional; conditions: clinical isolate 340/09, 18 h; procedure, shortened: as §2
Compound,MIC (Staphylococcus aureus [1]) [µg/mL],MIC (Staphylococcus aureus [2]) [µg/mL],diameter of the inhibition zone (DIZ) (Pseudomonas aeruginosa [3]),zone of inhibition at 400 µg/disc (Staphylococcus aureus [4]) [mm],MIC (Micrococcus luteus [5]) [µg/mL],MIC (Staphylococcus aureus [6]) [µg/mL],diameter of the inhibition zone (DIZ) (Candida albicans),MIC (Staphylococcus aureus [7]) [µg/mL],MIC (Micrococcus luteus [8]) [µg/mL],MIC (Staphylococcus aureus [9]) [µg/mL],MIC [10] [µg/mL],zone of inhibition at 400 µg/disc (Bacillus subtilis [11]) [mm],MIC (Bacillus subtilis [12]) [µg/mL],zone of inhibition at 400 µg/disc (Staphylococcus aureus [13]) [mm],MIC (Staphylococcus aureus [14]) [µg/mL],MIC (Staphylococcus aureus [15]) [µg/mL],MIC (Staphylococcus aureus [16]) [µg/mL],zone of inhibition at 400 µg/disc (Bacillus cereus) [mm],MIC (Staphylococcus aureus [17]) [µg/mL],MIC (Staphylococcus aureus [18]) [µg/mL],further results
Fc1cccc(NC(=S)Nc2nc[nH]n2)c1,50,12.5,inactive,15,50,12.5,inactive,100,50,12.5,50,32,50,34,12.5,12.5,24,14,12.5,12.5,MIC (Staphylococcus aureus [19]): 12.5 µg/mL; zone of inhibition at 400 µg/disc (Micrococcus luteus [20]): 36 mm; zone of inhibition at 400 µg/disc (Staphylococcus aureus [21]): 16 mm; diameter of the inhibition zone (DIZ) (Pseudomonas aeruginosa [22]): inactive; MIC (Staphylococcus aureus [23]): 25 µg/mL; diameter of the inhibition zone (DIZ) [24]: inactive; diameter of the inhibition zone (DIZ) (Proteus vulgaris): inactive; MIC (Staphylococcus aureus [25]): 25 µg/mL; diameter of the inhibition zone (DIZ) (Pseudomonas aeruginosa [26]): inactive; MIC (Enterococcus hirae): 400 µg/mL; MIC (Staphylococcus aureus [27]): 50 µg/mL
S=C(Nc1ccc(Cl)cc1)Nc1nc[nH]n1,25,25,inactive,15,25,25,inactive,25,25,25,25,22,12.5,23,25,50,25,16,25,25,MIC [28]: 200 µg/mL; MIC [29]: 25 µg/mL; MIC [30]: 25 µg/mL; MIC [31]: 25 µg/mL; MIC (Staphylococcus aureus [19]): 25 µg/mL; MIC [32]: 12.5 µg/mL; zone of inhibition at 400 µg/disc (Micrococcus luteus [20]): 26 mm; zone of inhibition at 400 µg/disc (Staphylococcus aureus [21]): 23 mm; diameter of the inhibition zone (DIZ) (Pseudomonas aeruginosa [22]): inactive; MIC [33]: 12.5 µg/mL; MIC (Staphylococcus aureus [23]): 25 µg/mL; diameter of the inhibition zone (DIZ) [24]: inactive; diameter of the inhibition zone (DIZ) (Proteus vulgaris): inactive; MIC (Staphylococcus aureus [25]): 25 µg/mL; diameter of the inhibition zone (DIZ) (Pseudomonas aeruginosa [26]): inactive; MIC (Enterococcus hirae): 200 µg/mL; MIC (Staphylococcus aureus [27]): 25 µg/mL
